According to ChEMBL document CHEMBL3244133, “Synthesis and biological activities of some uronic acids, uronates, uronamides, and urononitriles of pyrimidine nucleosides” (J Med Chem, 1978):
The source made the active and inactive calls. The calls are words filed in the database; no cut-off is given here.

Columns and labels:
[1] = Competitive inhibition of HSV-1 pyrimidine deoxythymidine kinase using 2-[14C]deoxythymidine as substrate; parameters: species or system Human alphaherpesvirus 1
Outline: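 HSV-1 encoded pyrimidine deoxyribonucleoside kinase, purified from LMTK⁻ cells. Assay at 37 °C in 50 mM Tris pH 7.8 with 3 mM ATP·Mg²⁺, 0.3 mg/mL BSA, 0.3 mM 2-mercaptoethanol and 2% glycerol. Substrate was varied [2-¹⁴C]deoxythymidine plus analogue. Reaction was started with enzyme; aliquots were taken over time and phosphorylated product measured. Ki came from double-reciprocal plots.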

[2] = Retention time of the compound by liquid chromatography; type: physicochemical
Outline: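 Reverse-phase HPLC with a methanol-water gradient, separating uronic acids from the parent pyrimidine bases and nucleosides.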

Enterococcus faecium [3] = assay: Antimicrobial activity against Streptococcus faecium assessed as growth inhibition at 400 uM after 15 to 17 hrs by turbidity assay in presence of 7 uM deoxythymidine; type: functional
Outline: (§1)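 S. faecium (ATCC 8043), washed and resuspended in saline to 100 Klett units, then diluted 10-fold as inoculum. Test compound was added to basal medium with deoxythymidine (7 μM final) or folic acid (4.53 nM final). Incubation was 15-17 h at 37 °C. Growth was taken as the turbidity change before versus after incubation, read on a Klett colorimeter with a red filter (640-700 nm).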

[4] = Antiviral activity against HSV1 CL101 infected in African green monkey Vero cells assessed as inhibition of plaque formation at 50 uM after 40 hrs relative to control; type: functional, Herpes simplex virus (type 1 / strain CL101); settings: Human alphaherpesvirus 1, Vero
Enterococcus faecium [5] = assay: Antimicrobial activity against Streptococcus faecium assessed as growth inhibition at 400 uM after 15 to 17 hrs by turbidity assay in presence of 4.53 nM folic acid; type: functional; outline: as §1
Enterococcus faecium [6] = assay: Antimicrobial activity against Streptococcus faecium after 15 to 17 hrs by turbidity assay; type: functional; settings: read-out: ED50 (the source's name); outline: as §1
[7] = Dissociation constant, pKa of the compound; type: physicochemical
L1210 = assay: Inhibition of deoxythymidylate synthetase in mouse L1210 cells at 250 uM; type: cell-based
Lacticaseibacillus casei = assay: Inhibition of Lactobacillus casei deoxythymidylate synthetase at 250 uM
Enterococcus faecium [8] = assay: Antimicrobial activity against Streptococcus faecium assessed as concentration required for maximum growth inhibition after 15 to 17 hrs by turbidity assay; type: functional; outline: as §1
[9] = Antiviral activity against HSV1 CL101 infected in African green monkey Vero cells assessed as inhibition of plaque formation at 400 uM after 40 hrs relative to control; type: functional, Herpes simplex virus (type 1 / strain CL101); settings: Human alphaherpesvirus 1, Vero
CCRF S-180 [10] = assay: Cytotoxicity against mouse S180 cells at 400 uM after 18 to 42 hrs relative to control; type: functional
CCRF S-180 [11] = assay: Cytotoxicity against mouse S180 cells at 0.001 uM after 18 to 42 hrs relative to control; type: functional
[12] = Antiviral activity against HSV1 CL101 infected in African green monkey Vero cells assessed as inhibition of plaque formation at 0.1 uM after 40 hrs relative to control; type: functional, Herpes simplex virus (type 1 / strain CL101); settings: Human alphaherpesvirus 1, Vero
[13] = Antiviral activity against HSV1 CL101 infected in African green monkey Vero cells assessed as inhibition of plaque formation at 40 uM after 40 hrs relative to control; type: functional, Herpes simplex virus (type 1 / strain CL101); settings: Human alphaherpesvirus 1, Vero
CCRF S-180 [14] = assay: Cytotoxicity against mouse S180 cells at 5 uM after 18 to 42 hrs relative to control; type: functional
[15] = Antiviral activity against HSV1 CL101 infected in African green monkey Vero cells assessed as inhibition of plaque formation at 200 uM after 40 hrs relative to control; type: functional, Herpes simplex virus (type 1 / strain CL101); settings: Human alphaherpesvirus 1, Vero
[16] = Antiviral activity against HSV1 CL101 infected in African green monkey Vero cells assessed as inhibition of plaque formation at 10 uM after 40 hrs relative to control; type: functional, Herpes simplex virus (type 1 / strain CL101); settings: Human alphaherpesvirus 1, Vero

N#C[C@H]1O[C@@H](n2cc(Br)c(=O)[nH]c2=O)C[C@@H]1O
Ki [1]: 1.8 µM

Cc1cn([C@H]2C[C@H](O)[C@@H](C(N)=O)O2)c(=O)[nH]c1=O
Ki [1]: 1.6 µM

COC(=O)[C@H]1O[C@@H](n2cc(C)c(=O)[nH]c2=O)C[C@@H]1O
Ki [1]: 4 µM

O=c1[nH]cc(I)c(=O)[nH]1
Retention_time [2]: 8.85 min

O=c1[nH]c(=O)n([C@H]2C[C@H](O)[C@@H](CO)O2)cc1I [IDOXURIDINE]
inhibition (INH) (Enterococcus faecium [3]): 12% | inhibition at 50 µM [4]: 99.7% | inhibition (INH) (Enterococcus faecium [5]): 71% | Ki [1]: 0.2 µM | Retention_time [2]: 14.41 min

Nc1ccn([C@H]2C[C@H](O)[C@@H](CO)O2)c(=O)n1 [DOXECITINE]
EC50 (Enterococcus faecium [6]): 50 µM

Cc1cn([C@H]2C[C@H](O)[C@@H](CO)O2)c(=O)[nH]c1=O [DOXRIBTIMINE]
EC50 (Enterococcus faecium [6]): 11 µM | pKa [7]: 9.8

CC(=O)O[C@H]1C[C@H](n2cc(I)c(=O)[nH]c2=O)O[C@@H]1C(N)=O
Ki [1]: 20 µM

CC(=O)O[C@H]1C[C@H](n2cc(Br)c(=O)[nH]c2=O)O[C@@H]1C(N)=O
Ki [1]: 192 µM

NC(=O)[C@H]1O[C@@H](n2ccc(O)nc2=O)C[C@@H]1O (stereo in doubt; 19) [listing 1 of 2 here]
inhibition (L1210): inactive | inhibition (Lacticaseibacillus casei): inactive

N#C[C@H]1O[C@@H](n2cc(F)c(=O)[nH]c2=O)C[C@@H]1O
inhibition (L1210): inactive | inhibition (Lacticaseibacillus casei): inactive | Ki [1]: 75 µM

CC(=O)O[C@H]1C[C@H](n2cc(F)c(=O)[nH]c2=O)O[C@@H]1C(N)=O
Ki [1]: 960 µM

O=c1[nH]cc(F)c(=O)[nH]1 [FLUOROURACIL]
Retention_time [2]: 5.29 min

NC(=O)[C@H]1O[C@@H](n2ccc(O)nc2=O)C[C@@H]1O (stereo in doubt)
Ki [1]: 310 µM | Activity (Enterococcus faecium [8]): 600 µM

COC(=O)[C@H]1O[C@@H](n2cc(F)c(O)nc2=O)C[C@@H]1O
inhibition (L1210): inactive | inhibition (INH) (Enterococcus faecium [3]): 0% | inhibition (Lacticaseibacillus casei): inactive | inhibition at 400 µM [9]: 0% | inhibition (INH) (Enterococcus faecium [5]): 0% | Ki [1]: 410 µM | inhibition at 400 µM (CCRF S-180 [10]): 32%

O=C(O)[C@H]1O[C@@H](n2cc(Br)c(O)nc2=O)C[C@@H]1O
Ki [1]: 2.7 µM | Retention_time [2]: 2.56 min

CC(=O)O[C@H]1C[C@H](n2cc(C)c(=O)[nH]c2=O)O[C@@H]1CO
Ki [1]: 58 µM

Nc1nc(=O)n([C@H]2C[C@H](O)[C@@H](CO)O2)cc1Br
Retention_time [2]: 16.53 min

Nc1nc(=O)n([C@H]2C[C@H](O)[C@@H](C(=O)O)O2)cc1Br
Retention_time [2]: 3.05 min

NC(=O)[C@H]1O[C@@H](n2cc(F)c(=O)[nH]c2=O)C[C@@H]1O
inhibition (L1210): inactive | inhibition (Lacticaseibacillus casei): inactive | Ki [1]: 18 µM

COC(=O)[C@H]1O[C@@H](n2cc(I)c(=O)[nH]c2=O)C[C@@H]1O
Ki [1]: 1.5 µM

O=c1[nH]c(=O)n([C@H]2C[C@H](O)[C@@H](CF)O2)cc1I
Ki [1]: 1.5 µM

Nc1nc(=O)n([C@H]2C[C@H](O)[C@@H](CO)O2)cc1I [IBACITABINE]
Retention_time [2]: 19.87 min

O=c1[nH]c(=O)n([C@H]2C[C@H](O)[C@@H](CO)O2)cc1F [FLOXURIDINE]
inhibition (INH) (Enterococcus faecium [3]): 96% | inhibition at 0.001 µM (CCRF S-180 [11]): 95% | inhibition at 0.1 µM [12]: 88% | inhibition (INH) (Enterococcus faecium [5]): 95% | Ki [1]: 1.5 µM | Retention_time [2]: 7.93 min

N#C[C@H]1O[C@@H](n2cc(I)c(O)nc2=O)C[C@@H]1O
inhibition (INH) (Enterococcus faecium [3]): 0% | inhibition at 400 µM [9]: 74% | inhibition (INH) (Enterococcus faecium [5]): 14% | Ki [1]: 1.3 µM | inhibition at 400 µM (CCRF S-180 [10]): 0%

NC(=O)[C@H]1O[C@@H](n2cc(Br)c(O)nc2=O)C[C@@H]1O
inhibition (INH) (Enterococcus faecium [3]): 0% | inhibition at 40 µM [13]: 42% | inhibition at 400 µM [9]: 92% | inhibition (INH) (Enterococcus faecium [5]): 0% | Ki [1]: 0.8 µM | inhibition at 400 µM (CCRF S-180 [10]): 0%

O=c1[nH]cc(Br)c(=O)[nH]1 [5-BROMOURACIL]
Retention_time [2]: 7.69 min

Nc1ccn([C@@H]2O[C@H](CO)[C@@H](O)[C@@H]2O)c(=O)n1 [CYTARABINE]
inhibition at 5 µM (CCRF S-180 [14]): 98% | inhibition at 200 µM [15]: 91% | Retention_time [2]: 2.07 min

Nc1ccn([C@@H]2O[C@H](C(=O)O)[C@@H](O)[C@@H]2O)c(=O)n1
inhibition (INH) (Enterococcus faecium [3]): 0% | inhibition at 400 µM [9]: 0% | inhibition (INH) (Enterococcus faecium [5]): 0% | inhibition at 400 µM (CCRF S-180 [10]): 76% | Retention_time [2]: 2.56 min

CC(=O)O[C@H]1C[C@H](n2cc(Br)c(=O)[nH]c2=O)O[C@@H]1C#N
Ki [1]: 28 µM

Cc1cn([C@H]2C[C@H](O)[C@@H](C(=O)O)O2)c(=O)[nH]c1=O [5'-CARBOXY THYMIDINE]
Ki [1]: 5.4 µM

COC(=O)[C@H]1O[C@@H](n2cc(Br)c(=O)[nH]c2=O)C[C@@H]1O
Ki [1]: 2.9 µM

COC(=O)[C@H]1O[C@@H](n2ccc(=O)[nH]c2=O)C[C@@H]1O
Ki [1]: 500 µM

O=c1[nH]c(=O)n([C@H]2C[C@H](O)[C@@H](CO)O2)cc1Br [BROXURIDINE]
inhibition (INH) (Enterococcus faecium [3]): 76% | inhibition at 10 µM [16]: 99.6% | inhibition (INH) (Enterococcus faecium [5]): 91% | Ki [1]: 0.2 µM | Retention_time [2]: 12.16 min

O=C(O)[C@H]1O[C@@H](n2cc(F)c(=O)[nH]c2=O)C[C@@H]1O [RIBOFURANURONIC ACID]
inhibition (L1210): inactive | inhibition (Lacticaseibacillus casei): inactive

Nc1nc(=O)n([C@H]2C[C@H](O)[C@@H](C(=O)O)O2)cc1I
Retention_time [2]: 3.35 min

O=C(O)[C@H]1O[C@@H](n2cc(I)c(O)nc2=O)C[C@@H]1O
Ki [1]: 4.2 µM | Retention_time [2]: 2.97 min

CC(=O)O[C@H]1C[C@H](n2cc(I)c(=O)[nH]c2=O)O[C@@H]1C#N
Ki [1]: 18 µM

NC(=O)[C@H]1O[C@@H](n2cc(I)c(O)nc2=O)C[C@@H]1O
inhibition (INH) (Enterococcus faecium [3]): 0% | inhibition at 40 µM [13]: 78% | inhibition at 400 µM [9]: 96% | inhibition (INH) (Enterococcus faecium [5]): 28% | Ki [1]: 1 µM | inhibition at 400 µM (CCRF S-180 [10]): 0%

NC(=O)[C@H]1O[C@@H](n2ccc(O)nc2=O)C[C@@H]1O (stereo in doubt; 19) [listing 2 of 2 here]
inhibition (INH) (Enterococcus faecium [3]): 71% | inhibition at 400 µM [9]: 0% | inhibition (INH) (Enterococcus faecium [5]): 22% | EC50 (Enterococcus faecium [6]): 200 µM | inhibition at 400 µM (CCRF S-180 [10]): 0% | Activity (Enterococcus faecium [8]): 600 µM

O=C(O)[C@H]1O[C@@H](n2ccc(=O)[nH]c2=O)C[C@@H]1O
Ki [1]: 500 µM

O=c1ccn([C@H]2C[C@H](O)[C@@H](CO)O2)c(=O)[nH]1 [DEOXYURIDINE]
EC50 (Enterococcus faecium [6]): 37 µM | Ki [1]: 9.5 µM | pKa [7]: 9.3
